High-throughput results from PubChem BioAssay.
TPT1 inhibitor: C. albicans TPT1 enzyme inhibition | recombinant caTPT1, FP RNA substrate dephosphorylation | inhibition, % at 5 µM | 0.81% of 300,000 active;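 active = inhibition above the mean of all tested compounds plus 3 SD, set per screening campaign, cut at about 24% in these data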
CRFR2-BP antag: antagonists of CRF-binding protein/CRF-R2 receptor complex; HEK293 CRF-R2/CRF-BP, CRF-induced calcium fluorescence; inhibition, % at 11.8 µM; 0.59% of 350,000 active; AID 588475;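 active = inhibition of the ligand-induced calcium signal above about 50% at the single tested concentration, limit read from the data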
CSN inh: blocks human CSN-mediated cullin deneddylation. Purified CSN, SCF-Nedd8-OG deneddylation, fluorescence polarization. Q92905. inhibition, % at 12.5 µM. 0.38% of 360,000 active;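 active = pattern-corrected inhibition above about 35%, with an unprinted fluorescence ratio check between 0.5 and 1.5, limit read from the data, passing the limit was not always enough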
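Test system: Human Csn5 produced in HEK293T cells | Compound: 12.5 µM single point | Times: 90 min, room temperature | Signal: Fluorescence polarization readout | Read-out basis: % inhibition of substrate cleavage by Csn5 | Controls: no-enzyme wells high, enzyme-with-substrate wells low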
CRFBP-R2 agonist: agonists of human CRF-binding protein/CRF-R2 receptor complex; 0.46% of 350,000 active; activation, % at 13.2 µM; AID 588473; HEK293 CRF-R2/CRF-BP, calcium dye fluorescence (FLIPR); percent of saturating CRF peptide response;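 active = activation of at least 50%, plus an integration ratio under a set limit after plate pattern correction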
HNF4A DNA FP: change in binding of human HNF4 alpha to DNA; P41235; HNF4a-FITC DNA binding, fluorescence polarization, 1 h; activity change, % at 10 µM; 0.3% of 360,000 active; in the data active = activity change above about 30%, passing the limit was not always enough
Rpn11 inh: Rpn11 (human) deubiquitinase inhibition; O00487; human 26S proteasome, Ub4-pepOG fluorescence polarization; 20S core pre-blocked with epoxomicin; calls only at 20 µM; 0.59% of 360,000 active;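 active = inhibition at 20 µM, scaled to each plate's controls, above about 33%, limit read from the data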
Rpn11 inh conf: Rpn11 inhibition confirmation, single concentration; inhibition, % at 20 µM; purified human 26S proteasome, Ub4-pepOG fluorescence polarization; proteasome pretreated with epoxomicin; AID 602318; 29% of 1,900 active; shares compounds with Rpn11 inh
MMP-2 inh: MMP-2 (human) inhibition counter-screen | shares compounds with Rpn11 inh | recombinant MMP-2, FRET peptide cleavage fluorescence | inhibition, % at 20 µM | 4% of 1,900 active | AID 602330;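 also: human MMP-2 activated beforehand with APMA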
Thrombin FP: thrombin (bovine) inhibition counter-screen; shares compounds with Rpn11 inh; bovine thrombin cleavage of Ub4-pepOG, fluorescence polarization; inhibition, % at 20 µM; 13% of 1,900 active;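 active = mean inhibition at least 40% at 20 µM, or signal 3 deviations below plate average, so some actives read negative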
Target sequence (P00735 whole entry, looked up): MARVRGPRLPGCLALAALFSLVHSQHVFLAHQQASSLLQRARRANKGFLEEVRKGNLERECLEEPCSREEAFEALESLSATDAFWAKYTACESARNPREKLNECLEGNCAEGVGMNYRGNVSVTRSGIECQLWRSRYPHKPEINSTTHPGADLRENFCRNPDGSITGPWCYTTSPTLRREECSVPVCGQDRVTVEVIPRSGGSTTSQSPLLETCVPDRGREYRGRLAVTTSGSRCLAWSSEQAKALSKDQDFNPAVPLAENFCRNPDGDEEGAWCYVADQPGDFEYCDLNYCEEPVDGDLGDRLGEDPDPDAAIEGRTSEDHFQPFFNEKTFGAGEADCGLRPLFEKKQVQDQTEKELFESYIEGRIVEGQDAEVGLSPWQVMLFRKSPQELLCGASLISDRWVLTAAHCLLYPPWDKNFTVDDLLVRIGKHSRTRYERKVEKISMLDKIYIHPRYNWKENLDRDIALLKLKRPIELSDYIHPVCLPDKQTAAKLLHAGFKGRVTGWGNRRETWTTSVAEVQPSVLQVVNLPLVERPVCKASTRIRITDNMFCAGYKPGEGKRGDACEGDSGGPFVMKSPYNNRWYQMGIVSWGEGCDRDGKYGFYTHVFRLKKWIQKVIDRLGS
A number is an active result; - = inactive; . = no result given; + = active, no number. Sampled rows, rich in hits. Any-hit rate of the full collection: about 2.3%. Rule as the data show it, unless noted: active = inhibition above about 40%; inactive = the rest.

SMILES | TPT1 inhibitor | CRFR2-BP antag | CSN inh | CRFBP-R2 agonist | HNF4A DNA FP | Rpn11 inh | Rpn11 inh conf | MMP-2 inh | Thrombin FP
CCCCC(=O)N(Cc1ccc(F)cc1)C1CCS(=O)(=O)C1 (stereo unspecified) | - | - | - | - | - | + | - | - | -
COc1ccc(CNC(=O)Cc2cccs2)cc1 | - | - | - | - | - | - | . | . | .
CC(C)c1ccc(CCNC(=O)c2cccc(S(=O)(=O)N3CCN(C)CC3)c2)cc1 | - | - | - | - | - | - | . | . | .
Nc1nc(-c2cc(O)ccc2[N+](=O)[O-])cc(-c2ccccc2)c1[N+](=O)[O-] | . | - | - | - | - | + | 43 | - | -
O=C(CCOc1ccccc1)Nc1ccccc1[N+](=O)[O-] | - | - | - | - | - | + | - | - | -
O=C1CSC(=S)N1N=Cc1ccc(Cl)s1 | . | - | - | - | - | + | 41 | - | -
CCOc1ccc2nc(Nc3nc(CSc4nnnn4-c4ccccc4)cc(=O)[nH]3)nc(C)c2c1 | - | - | - | - | - | + | - | - | -
Cc1cc(C)c(-c2nc3ccccc3s2)[nH]1 | - | - | - | - | - | + | - | - | -
COc1ccccc1N1CCN(/N=C(\C)c2ccccc2O)CC1 | - | - | - | - | - | - | . | . | .
O=C(/C=C/c1ccc(Br)cc1)NC(=S)Nc1ccc(S(=O)(=O)Nc2nccs2)cc1 | - | - | 74.8 | - | - | + | - | - | -
O=C(NCCCN1CCOCC1)c1cc2c(=O)[nH]c3ccccc3c2s1 | - | - | - | - | - | + | - | - | -
Cc1cccc(-c2cc(C(=O)Nc3c(C)n(C)n(-c4ccccc4)c3=O)c3ccccc3n2)c1 | - | - | - | - | - | - | . | . | .
O=C(/C=C/c1cccs1)Nc1cccc(NC(=O)/C=C/c2cccs2)n1 | - | - | - | - | - | + | 56.4 | - | 41.0
COc1cccc(OC)c1C(=O)NCCN1CCN(C(=O)c2c(OC)cccc2OC)CC1 | - | - | - | - | - | + | - | - | -
O=S(=O)(Nc1ccccc1N1CCOCC1)c1cccs1 | . | - | - | - | - | - | . | . | .
COc1cccc2sc(Nc3nc4ccc(NC(C)=O)cc4s3)nc12 | - | - | - | - | - | + | - | - | -
CC1(C)CC(NCCN2CCN(C3=CC(=C(C#N)C#N)CC(C)(C)C3)CC2)=CC(=C(C#N)C#N)C1 | - | - | - | - | - | - | . | . | .
CCCCc1ccc(NC(=O)CC(C)=O)cc1 | - | - | - | - | - | + | - | - | -
COc1ccc(CCN2CNc3c(c(=O)n(C)c(=O)n3C)C2)cc1 | - | - | - | - | - | - | . | . | .
COCCCNC1=C(Cl)C(=O)c2ccccc2C1=O | - | - | - | - | - | - | . | . | .
O=C(CCN1C(=O)/C(=C\c2ccccc2)SC1=S)Nc1ccc(C(=O)O)cc1 | - | - | - | - | - | - | . | . | .
COc1ccc(-n2ccc(=O)c(C(=O)Nc3ccc(S(=O)(=O)Nc4nccs4)cc3)n2)cc1 | - | - | - | - | - | + | - | 67.7 | -
CCOC(=O)C(=CNCC(=O)O)C(=O)OCC | - | - | - | - | - | - | . | . | .
O=C(NC(=S)Nc1ccccc1O)c1cncc(Br)c1 | - | - | - | - | - | + | - | - | -
O=C(N/N=C/c1coc2ccc(Cl)cc2c1=O)c1cc(O)cc(O)c1 | . | - | - | - | - | - | . | . | .
SMILES | TPT1 inhibitor | CRFR2-BP antag | CSN inh | CRFBP-R2 agonist | HNF4A DNA FP | Rpn11 inh | Rpn11 inh conf | MMP-2 inh | Thrombin FP
Cc1ccccc1NC(=S)NCc1cccs1 | - | - | - | - | - | + | - | - | -
CC(CSc1nc2ccccc2s1)Cn1c(N2CCCC2)nc2c1c(=O)[nH]c(=O)n2C (stereo unspecified) | - | - | - | - | - | + | - | - | -
CC(NC(=O)COC(=O)C12CC3CC(CC(O)(C3)C1)C2)c1ccccc1 (stereo unspecified) | . | - | - | - | - | - | . | . | .
COc1ccc(/C=C2\SC(=S)N(CCCC(=O)Nc3ccc(C(=O)O)cc3)C2=O)cc1OC | - | - | - | - | - | + | 67.2 | - | 51.6
O=C(CC12CC3CC(CC(Br)(C3)C1)C2)NCc1ccccc1 | - | - | - | - | - | - | . | . | .
Cc1ccc(N=Nc2c(O)[nH]c(=O)[nH]c2=O)cc1S(=O)(=O)Nc1ccc(Br)cc1 | . | - | - | - | - | + | 107.7 | - | 71.6
COCCc1nc2ccc(C(=O)NCc3cccc(-n4cccn4)c3)cc2o1 | - | - | - | - | - | - | . | . | .
CC(C)(C)c1ccc(/C=N/N2C(=O)CSC2=S)cc1 | - | - | - | - | - | + | - | - | -
CC(C)CNC(=S)Nc1ccccc1F | - | - | - | - | - | - | . | . | .
O=C(NC1CCCCC1)c1sc(=S)n2c1[nH]c(=O)c1ccccc12 | - | - | - | - | - | - | . | . | .
O=C(CCN1CCN(Cc2ccccc2)CC1)NNC(=O)c1cc2ccccc2o1 | . | - | - | - | - | - | . | . | .
Cc1ccc(CN2CCSc3ccc(C(=O)NCC4CCCO4)cc32)cc1 (stereo unspecified) | - | - | - | - | - | - | . | . | .
Nc1cc(=O)[nH]c(SCC(=O)N2N=C(c3ccc(Cl)cc3)CC2c2ccco2)n1 (stereo unspecified) | - | - | - | - | - | + | - | - | -
CN1CCN(c2ccc(-c3cc(NC=O)c4ncc(-c5ccc(F)c(Cl)c5)n4c3)cc2)CC1 | . | . | - | . | - | + | - | - | -
CC(/C=C/c1ccc(N(C)C)cc1)=N/N=C1/NC(=O)CC(C(=O)Nc2ccc(Cl)cc2)S1 (stereo unspecified) | - | - | - | - | - | + | 89.1 | - | 86.9
Cc1ccc([C@@H]2CC(=O)[C@@H]3CN(S(=O)(=O)c4ccc(C)cc4)[C@H](c4ccccc4F)C[C@@H]3N2S(=O)(=O)c2ccc(C)cc2)cc1 | . | . | - | . | - | + | - | - | -
Cc1c(NC(=S)NC(=O)c2cccc3ccccc23)cccc1C(=O)O | - | - | - | - | - | - | . | . | .
